Screening results as filed in PubChem.
T cruzi HTS – inhibitors of intracellular Trypanosoma cruzi. intracellular Trypanosoma cruzi in host cells, plate reader. activity score (inhibition), % at 5.01 µM. actives 4.9% (n = 22,000); in the data active = activity score above about 55%;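 note: parasites and compound incubated about four days before reading; 0% = median of neutral control wells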
INS-1E rescue – preserves ATP levels in cytokine-treated INS-1E cells | INS-1E cytokine-induced death, ATP luminescence, 48 h; normalised: neutral wells 0, positive control 100 | protection from cytokine-induced ATP loss, % at 10 µM | actives 0.1% (n = 20,000) | AID 488910;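 active = mean replicate protection from cytokine-induced ATP loss at least 50% and at least 75% of replicates each reaching 50%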
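Material: INS-1E rat cells; Quantity: 8000 cells/well; Buffer or medium: phenol-red-free RPMI with 5% fetal bovine serum; Probe or stimulus: cytokine cocktail of IFN-γ, TNF-α and IL-1β; Compound dosing: single test concentration per compound, delivered by pin transfer; Incubation: 48 h co-treatment, 10 min post-lysis read; Signal: CellTiter-Glo luminescence.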
YB-1 expr inh – YB-1 expression inhibition | U2OS, qRT-PCR YB-1 vs CDIP delta delta Cp, 16 h; hits give high values; zero = DMSO, each unit about twofold | delta delta Cp (YB-1 minus CDIP) (no concentration beside the values) | actives 0.37% (n = 30,000) | AID 434959;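 active = delta delta Cp rounded down to an integer at or above 3, about 3 SD of DMSO wells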;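 note: higher means less YB-1 transcript or more CDIP transcript relative to DMSO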
Starred values were filed as active, the others as inactive. Many of the other results were omitted from the sample, so hits are more common in it than they were.

For CC(C)NC(=O)N(C)C[C@@H]1Oc2ccc(NC(=O)CCN3CCOCC3)cc2C(=O)N([C@@H](C)CO)C[C@H]1C the results were T cruzi HTS 2, INS-1E rescue 5 and YB-1 expr inh -0.057.
For C[C@@H]1CN([C@@H](C)CO)C(=O)c2cccc(NC(=O)Nc3cccc4ccccc34)c2O[C@H]1CN(C)S(=O)(=O)c1cccs1 the results were T cruzi HTS 16, INS-1E rescue 7 and YB-1 expr inh -0.34.
For C[C@H](CO)N1C[C@H](C)[C@H](CN(C)C(=O)Nc2ccccc2)Oc2ccc(NC(=O)Cc3ccccc3)cc2CC1=O the results were T cruzi HTS -9, INS-1E rescue 3 and YB-1 expr inh 4.6*.
`C[C@@H]1CN([C@H](C)CO)C(=O)c2cccc(NC(=O)Nc3ccc(C(F)(F)F)cc3)c2O[C@@H]1CN(C)Cc1ccc2c(c1)OCO2` gave T cruzi HTS inconclusive, INS-1E rescue -27 and YB-1 expr inh 0.0036.
Cc1ccc(S(=O)(=O)N(C)C[C@@H]2Oc3ccc(NS(=O)(=O)c4ccc(Cl)cc4)cc3C(=O)N([C@H](C)CO)C[C@@H]2C)cc1 was read as T cruzi HTS 40, INS-1E rescue 5 and YB-1 expr inh 0.21.
Cc1ccc(S(=O)(=O)N(C)C[C@@H]2Oc3c(NC(=O)Nc4ccc(C(F)(F)F)cc4)cccc3C(=O)N([C@H](C)CO)C[C@@H]2C)cc1 was read as T cruzi HTS 85*, INS-1E rescue -69 and YB-1 expr inh 0.12.
Screening C[C@@H]1CN([C@H](C)CO)C(=O)Cc2cc(N(C)C)ccc2O[C@H]1CN(C)Cc1ccc(C(=O)Nc2ccccc2N)cc1 returned T cruzi HTS 69*, INS-1E rescue 18 and YB-1 expr inh -0.26.
COc1ccc(S(=O)(=O)Nc2ccc3c(c2)CC(=O)N([C@@H](C)CO)C[C@H](C)[C@H](CN(C)Cc2ccc(C(=O)Nc4ccccc4N)cc2)O3)cc1 was read as T cruzi HTS inconclusive, INS-1E rescue 7 and YB-1 expr inh -0.94.
Screening CSc1nc(Nc2cccc(C(F)(F)F)c2)cc(C(F)(F)F)c1C#N returned YB-1 expr inh -0.1.
C[C@@H]1CN([C@@H](C)CO)C(=O)c2cc(NS(=O)(=O)c3cccs3)ccc2O[C@H]1CN(C)S(=O)(=O)c1ccc(F)cc1 was read as T cruzi HTS 62*, INS-1E rescue 5 and YB-1 expr inh 0.12.
Screening Cc1noc(C)c1S(=O)(=O)Nc1ccc2c(c1)C(=O)N([C@H](C)CO)C[C@H](C)[C@@H](CN(C)C(=O)Nc1ccc(C(F)(F)F)cc1)O2 returned T cruzi HTS 7, INS-1E rescue 4 and YB-1 expr inh -0.38.
For O=C1O[C@@H](c2ccccc2)[C@@H](c2ccccc2)N2[C@@H](c3ccccc3OCCO)[C@]3(C(=O)Nc4ccc(C#CC5=CCCCC5)cc43)[C@@H](C(=O)NC[C@H](O)c3ccccc3)[C@H]12 the results were YB-1 expr inh -0.18.
For Cc1ccc(S(=O)(=O)Nc2ccc3c(c2)C(=O)N([C@@H](C)CO)C[C@@H](C)[C@@H](CN(C)S(=O)(=O)c2ccc(F)cc2)O3)cc1 the results were T cruzi HTS 8, INS-1E rescue 8 and YB-1 expr inh -0.35.
Cc1noc(C)c1S(=O)(=O)Nc1ccc2c(c1)CC(=O)N([C@H](C)CO)C[C@@H](C)[C@@H](CN(C)C(=O)Nc1ccc(C(F)(F)F)cc1)O2 was read as T cruzi HTS 11, INS-1E rescue -4 and YB-1 expr inh -0.36.
For CNC[C@H]1Oc2ccc(NC(=O)Nc3ccc(OC)cc3)cc2C(=O)N([C@H](C)CO)C[C@H]1C the results were T cruzi HTS -2, INS-1E rescue 8 and YB-1 expr inh 0.093.
Screening C[C@H](CO)N1C[C@H](C)[C@H](CN(C)Cc2cccc(C(F)(F)F)c2)Oc2ncc(-c3cc4ccccc4o3)cc2C1=O returned T cruzi HTS 90* and YB-1 expr inh 0.21.
For Cc1noc(C)c1NC(=O)Nc1ccc2c(c1)C(=O)N([C@H](C)CO)C[C@H](C)[C@@H](CN(C)C(=O)Nc1cccc3ccccc13)O2 the results were T cruzi HTS -23, INS-1E rescue 2 and YB-1 expr inh -0.09.
`C[C@H]1CC(=O)C2=C(C1)C(O)C(O)[C@@]1(O)[C@H]2C(=O)c2cccc(O)c2[C@@H]1O` (stereo not given in full) gave YB-1 expr inh 0.38.
COc1ccc(S(=O)(=O)Nc2ccc3c(c2)CC(=O)N([C@@H](C)CO)C[C@H](C)[C@@H](CN(C)Cc2ccc(C(=O)Nc4ccccc4N)cc2)O3)cc1 was read as T cruzi HTS 58*, INS-1E rescue 2 and YB-1 expr inh -0.57.
C[C@H]1CN([C@@H](C)CO)C(=O)Cc2cc(N(C)C)ccc2O[C@@H]1CN(C)Cc1ccc2c(c1)OCO2 was read as T cruzi HTS 64*, INS-1E rescue -5 and YB-1 expr inh 0.42.
For C[C@H]1CN([C@@H](C)CO)C(=O)c2cccc(NC(=O)Nc3cccc4ccccc34)c2O[C@@H]1CN(C)S(=O)(=O)c1cccs1 the results were T cruzi HTS 17, INS-1E rescue 2 and YB-1 expr inh -0.054.
Cc1noc(C)c1S(=O)(=O)N(C)C[C@H]1Oc2ccc(NS(=O)(=O)c3cn(C)cn3)cc2CC(=O)N([C@H](C)CO)C[C@H]1C was read as T cruzi HTS -9, INS-1E rescue 10 and YB-1 expr inh -0.45.
`COC(=O)CCCCCCC(=O)N/N=C/c1cc(Br)cc(OC)c1O` gave T cruzi HTS 26, INS-1E rescue 32 and YB-1 expr inh -0.2.
For C[C@@H]1CN([C@H](C)CO)C(=O)Cc2cc(NS(=O)(=O)c3ccc(Cl)cc3)ccc2O[C@H]1CN(C)Cc1ccc(C(=O)Nc2ccccc2N)cc1 the results were T cruzi HTS 69*, INS-1E rescue 5 and YB-1 expr inh -0.36.
C[C@@H]1CN([C@@H](C)CO)C(=O)c2cccc(NC(=O)c3ccc(-c4nccs4)cc3)c2O[C@H]1CN(C)Cc1ccc(Oc2ccccc2)cc1 was read as T cruzi HTS 62*, INS-1E rescue -29 and YB-1 expr inh -0.53.
For C[C@H]1CN([C@@H](C)CO)C(=O)c2cc(NS(=O)(=O)c3ccc(Cl)cc3)ccc2O[C@@H]1CN(C)Cc1ccccc1 the results were T cruzi HTS 12 and YB-1 expr inh -0.065.
C[C@H]1CN([C@@H](C)CO)C(=O)Cc2cc(NS(=O)(=O)c3ccc(Cl)cc3)ccc2O[C@@H]1CN(C)S(=O)(=O)c1cccs1 was read as T cruzi HTS -33, INS-1E rescue 12 and YB-1 expr inh 0.15.
For Cc1noc(C)c1NC(=O)N(C)C[C@H]1Oc2c(NC(=O)C3CCCCC3)cccc2C(=O)N([C@@H](C)CO)C[C@@H]1C the results were T cruzi HTS -36, INS-1E rescue -1 and YB-1 expr inh -0.3.
`CC(C)Cc1ccc(C(C)C(=O)O)cc1` (stereo not given) gave YB-1 expr inh 0.3.
